# This is a sample that favours compounds with a hit; in the whole collection about 3.4% have one here.
# MC4R antag cAMP – MC4R antagonists of cAMP signaling, primary screen, cell-based, TR-FRET, antagonist arm of biased-ligand search; Melanocortin receptor 4 (Homo sapiens), P32245; MC4R-expressing cells, MTII-stimulated cAMP, LANCE TR-FRET; inhibition, % at 6.5 µM; actives 0.48% (n = 360,000); AID 540295, 2011;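 active means inhibition above its plate's cutoff, the mean of tested wells on that plate plus 3 SD, cut at about 29% in these data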;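 further: 0% = Melanotan II alone and 100% = Melanotan II plus saturating MCL0020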
#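 Material: human MC4R-expressing U2OS cells. Probe or stimulus: Melanotan II challenge. Dosing: 6.5 µM single dose. Times: 30-min compound, 1-h challenge, 1-h detection, room temperature. Technique: TR-FRET with Eu-cAMP and labeled anti-cAMP, 671 nm. Replication: singlicate.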
# MC4R ag barr – MC4R agonists recruiting beta-arrestin, primary screen, cell-based, luminescence, agonist arm of biased-ligand search; actives 0.98% (n = 360,000); activation, % at 8.9 µM; Melanocortin receptor 4 (Homo sapiens), P32245; U2OS MC4R beta-arrestin complementation; percent of melanotan II response, DMSO zero; AID 540308, 2011;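 active means activation above a per-plate cutoff, the mean activation of sample wells on that plate plus 3 SD, cut at about 8% in these data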
# ANO1 activ – TMEM16A chloride channel activators or potentiators, primary screen, cell-based, HTS | Anoctamin-1 (Mus musculus), Q8BHY3 | HEK293 TMEM16A/YFP-H148Q/I152L, iodide quench fluorescence; hits give low values | B-score at 10 µM | actives 0.3% (n = 340,000);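 active means fluorescence-ratio B-score plate-corrected deviation score at least 3 library SD below zero, with starting fluorescence score within 5 deviations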;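 further: channel opened by trigger with iodide after compound preincubation; score built on the fluorescence ratio of max minus min over baseline; more negative score means more quench and so TMEM16A activation or potentiation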
# Target sequence (Q8BHY3 whole entry, looked up): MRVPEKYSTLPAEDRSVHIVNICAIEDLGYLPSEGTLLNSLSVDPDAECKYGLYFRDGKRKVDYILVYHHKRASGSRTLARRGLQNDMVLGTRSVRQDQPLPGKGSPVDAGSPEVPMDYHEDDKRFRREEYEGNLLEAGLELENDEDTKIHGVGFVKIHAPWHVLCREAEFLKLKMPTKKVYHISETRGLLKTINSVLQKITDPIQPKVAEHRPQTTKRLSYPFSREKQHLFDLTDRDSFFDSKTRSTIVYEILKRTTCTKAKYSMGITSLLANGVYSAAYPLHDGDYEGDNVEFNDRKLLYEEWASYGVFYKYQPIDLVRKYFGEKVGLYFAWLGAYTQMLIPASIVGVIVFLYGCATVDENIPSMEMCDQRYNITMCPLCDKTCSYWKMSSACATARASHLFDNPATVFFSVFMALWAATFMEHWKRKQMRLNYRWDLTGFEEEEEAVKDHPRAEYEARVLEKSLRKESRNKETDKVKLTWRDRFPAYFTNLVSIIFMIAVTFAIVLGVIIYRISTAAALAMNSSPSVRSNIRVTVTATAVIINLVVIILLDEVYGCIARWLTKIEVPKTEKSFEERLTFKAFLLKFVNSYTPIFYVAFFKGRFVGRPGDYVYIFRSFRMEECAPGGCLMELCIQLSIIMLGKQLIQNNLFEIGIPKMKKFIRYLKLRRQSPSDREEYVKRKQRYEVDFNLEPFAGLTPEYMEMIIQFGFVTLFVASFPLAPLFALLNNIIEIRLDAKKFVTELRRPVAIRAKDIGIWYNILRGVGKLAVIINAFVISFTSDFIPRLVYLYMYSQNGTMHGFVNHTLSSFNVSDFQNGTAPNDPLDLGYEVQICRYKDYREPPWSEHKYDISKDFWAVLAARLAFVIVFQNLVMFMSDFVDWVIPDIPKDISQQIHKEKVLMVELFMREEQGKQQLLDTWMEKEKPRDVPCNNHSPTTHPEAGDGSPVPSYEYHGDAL
# ANO1 block – TMEM16A chloride channel inhibitors, primary screen, cell-based, HTS | actives 1.2% (n = 310,000) | HEK293 TMEM16A/YFP iodide influx fluorescence, ionomycin | Anoctamin-1 (Mus musculus), Q8BHY3 | normalized B-score (activity score, 25-100; higher = stronger inhibition) at 10 µM | AID 588511, 2011;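 active means ratio plate-corrected score three or more library SD toward inhibition, starting fluorescence score within five deviations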;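 further: score derived from kinetic fluorescence span divided by baseline fluorescence per well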
# beta cell repl – inducers of MIN6 beta-cell proliferation, primary screen, ATP luminescence, uHTS | MIN6 cells proliferation, ATPlite luminescence, 48 h; cells starved in 0.2% serum; 100% = growth in 10% serum | proliferation, % at 10 µM | actives 0.29% (n = 330,000);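 active means compounds whose signal lies at least 3.5 SD above the mean of all wells on their plate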;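 further: 0% = DMSO-treated cells in low-serum medium and 100% = 10% serum control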
# HTR2A ag – mouse Htr2a agonists via beta-arrestin recruitment, primary screen, cell-based, luminescence | 5-hydroxytryptamine receptor 2A (Mus musculus), P35363 | CHO-K1 mHTR2A beta-arrestin complementation; percent of 30 µM serotonin response | activation, % at 7.6 µM | actives 0.66% (n = 360,000) | AID 624169, 2012;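 active means activation above a run cutoff, the mean activation of all tested compounds plus 3 SD, cut at about 14% in these data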;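 further: 0% = plate median of compound wells and 100% = 30 µM serotonin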
# TMEM16A reconf – TMEM16A chloride channel inhibitors, confirmation, cell-based, re-confirmation; shares compounds with ANO1 block; HEK293 TMEM16A/YFP-H148Q, iodide quench fluorescence; ionomycin added to raise cell calcium; inhibition, % at 10 µM; actives 39% (n = 2,300);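 active means mean duplicate percent inhibition, scaled so buffer wells are 0 and the reference blocker 100, over three buffer SD above buffer mean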
# HEK293 Ca mobil – calcium mobilization in TMEM16A/YFP HEK293 cells, confirmation, counter-screen for TMEM16A inhibitor project | shares compounds with ANO1 block | Fluo4 calcium mobilization | calcium response (% of ionomycin), % at 10 µM | actives 2% (n = 2,300);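 active means duplicate-averaged calcium signal over 20% of the ionomycin maximum, relative to buffer baseline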;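 further: each well's signal is peak minus trough fluorescence divided by its pre-addition baseline; 0% = buffer wells and 100% = ionomycin wells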
# YFP-HEK293 quench – iodide YFP quench changes in parental YFP-HEK293, counter-screen for TMEM16A inhibitor project, cell-based | shares compounds with ANO1 block | ionomycin | YFP ratio F(max-min)/F0 at 10 µM | 2,300 tested, under 10 active | AID 652233, 2013;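 active means yellow fluorescent protein signal ratio exceeding the buffer control mean by over 5 SD of those controls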;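 further: ratio is mean of duplicate wells from kinetic YFP trace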
# ClC-1 inh – ClC-1 chloride channel inhibition, selectivity assay for TMEM16A inhibitor project, cell-based, voltage-dependent ClC-1 | 2,300 tested, under 10 active | ratio percent, % at 10 µM | CHO ClC-1-YFP, iodide influx fluorescence quench; iodide control reads 0, buffer control 100 | shares compounds with ANO1 block;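 active means duplicate-mean ratio percent above the mean of iodide-only control wells, which defines zero, plus 5 of their SD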;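 further: higher percent means stronger block of ClC-1 iodide influx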
# An asterisk follows results filed as active; i = inactive; · = no result given; ! = not confirmed by another sample.
SMILES,MC4R antag cAMP,MC4R ag barr,ANO1 activ,ANO1 block,beta cell repl,HTR2A ag,TMEM16A reconf,HEK293 Ca mobil,YFP-HEK293 quench,ClC-1 inh
COc1ccc(OCCC(=O)OCC(=O)NC(=O)NC(C)(C)C)cc1,-0.4,-0.5,i,i,0.0,4.5,i,i,-1.15,-11.5
Cc1ccc(C(=O)CCC(=O)OCC(=O)NNC(=O)c2ccc([N+](=O)[O-])cc2)cc1,0.8,-1.8,i,·,2.4,-1.1,·,·,·,·
CCN(CCCNC(=O)c1c(C)cc(=O)oc1C)c1ccccc1,11.0,0.8,i,25*,1.4,-1.9,i,i,-1.18,-10.0
COCCN(C(=O)c1csnn1)C(C(=O)NC1CCCC1)c1ccc(C)cc1 (centres undefined),2.2,-1.9,i,i,2.2,3.2,·,·,·,·
Cc1ccc2[nH]c3c(NCc4ccco4)ncnc3c2c1,5.5,-0.9,i,25*,-5.5,8.9,22.0%*,i,-1.13,-20.0
CC1=C([N+](=O)[O-])C(c2ccccc2)C2=C(N1)c1ccccc1C2=O (centres undefined),-25.2,-4.4,i,25*,-4.4,-5.6,38.0%*,i,-1,3.0
N#CC1=C(N)Oc2cc(O)ccc2C1c1cccnc1 (centres undefined),3.9,-2.6,i,i,-2.1,0.5,·,·,·,·
Cc1ccc(C)c(N2CCN(S(=O)(=O)c3ccc4c(c3)CC(C)N4C(=O)C3CC3)CC2)c1 (centres undefined),0.1,-1.3,i,i,-2.5,-2.9,i,i,-1.15,-15.0
COc1ccc2c(c1)C(C)=CC(C)(C)N2S(=O)(=O)c1ccc(C)cc1,-12.8,-2.6,i,i,-5.5,-6.3,·,·,·,·
COc1ccc(Cc2nc3c([nH]2)c(=O)n(C)c(=O)n3C)cc1OC,-41.1,-2.3,i,·,·,0.9,·,·,·,·
CCC1c2ccc(C)n2CCN1C(=O)Nc1ccccc1C(=O)OC (centres undefined),-3.5,-2.3,i,i,-1.4,-9.6,i,i,-1.12,-13.5
N#CC(C#N)=c1ccc2c(c1)N1C3=C(CCCC3)CC3CCCCC31N=2 (centres undefined),-2.1,-1.9,i,25*,-3.9,-6.2,i,i,-0.855,-1.0
CCN(C(=O)CN1C(=O)NC2(CCc3ccccc32)C1=O)C1CCS(=O)(=O)C1 (centres undefined),5.3,-4.1,i,·,-1.7,-8.2,·,·,·,·
COc1ccc(CCN(C)C(=O)c2cc(-c3ccccc3)nc3ccccc23)cc1OC,3.2,-3.5,i,i,-0.2,1.0,·,·,·,·
C=CCOC1COC2C(OCC=C)COC12 (centres undefined),5.2,-0.5,i,·,·,6.8,·,·,·,·
Cc1ccc(S(=O)(=O)Nc2ccc(S(=O)(=O)Nc3nccs3)cc2)cc1C,1.0,-1.0,i,·,-0.4,-3.0,·,·,·,·
O=C(NCCC1=CCCCC1)c1ccc(Cl)c(S(=O)(=O)Nc2ccccc2)c1,-2.8,-1.0,i,100*,-3.0,-0.5,i,i,-1.02,-13.0
CCOC(=O)N1CCN(c2ccc(C(=O)c3ccccc3)cc2F)CC1,3.0,1.2,i,100*,0.3,4.6,23.0%*,i,-1.11,-9.0
CC(C)(C)c1ccc(Oc2ccc(NC(=O)c3ccco3)cn2)cc1,7.9,1.0,i,100*,-2.8,-6.3,20.0%*,i,-1.11,-11.5
O=C(O)c1cc2c(N3CCC(Cc4ccccc4)CC3)ncnc2s1,3.7,-1.2,i,i,-2.6,0.6,·,·,·,·
COc1cc(OC)c(OC)cc1/C=C1/Cc2ccccc2C1=O,-4.5,4.0,i,i,0.0,-7.6,i,28.0%*,-0.981,-2.5
Cc1ccccc1OCC(=O)N1N=C(C(F)(F)F)CC1(O)C(C)(C)C (centres undefined),5.9,5.1,i,25*,0.3,6.1,i,i,-1.06,-4.0
c1ccc(CNc2ncnc3ccccc23)cc1,13.3,1.6,i,25*!,-5.8,0.8,i,i,-1.17,-17.0
CCC(=O)NC(Cc1ccccc1)c1nc2ccccc2[nH]1 (centres undefined),5.7,-1.2,i,i,-2.9,10.5,·,·,·,·
Cc1ccc(S(=O)(=O)N/N=C/c2c[nH]c3ccccc23)cc1,1.1,-4.0,i,25*,-0.7,-1.0,28.0%*,i,-0.902,-32.0
O=S(=O)(c1ccc2ccccc2c1)N1CCC(c2nc(-c3ccncc3)no2)CC1,9.3,-1.3,i,100*,-1.9,-1.6,17.0%*,i,-0.929,-5.5
CCn1cnc2scc(-c3ccccc3)c2c1=O,2.8,-2.6,i,100*,3.1,1.0,i,i,-1.13,-11.5
COc1ccc(-c2cn3c(C)c(C(=O)N4CCN(c5ccc(F)cc5)CC4)sc3n2)cc1,1.6,0.4,i,i,-4.0,5.8,·,·,·,·
COc1ccc(C(=O)Oc2cccc(Nc3ncnc4ccccc34)c2)cc1OC,2.1,0.9,i,i,0.0,4.2,·,·,·,·
CC(C)(CNC(=O)CNC(=O)c1ccc(Cl)cc1Cl)N1CCOCC1,5.9,0.1,i,·,1.4,-1.8,·,·,·,·
